The source made the active and inactive calls. The rule behind the calls is not given here.
Legend:
[1] = test system: Jurkat; assay: Cytotoxicity against human Jurkat cells at 1 uM; format: functional, cell-based
Outline: (§1)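 Jurkat human T-cell leukemia cells exposed to compounds at 10⁻²–10 μM. Proliferation read by ³H-thymidine incorporation and expressed as stimulation index (SI). Mean ± SE, n = 4.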

[2] = Toxicity in sheep erythrocytes assessed as induction of hemolysis; format: cell-based, Ovis aries, Erythrocyte; settings: read-out: HD50 (the source's name)
Outline: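 Hemolysis measured on sheep erythrocytes, tested up to 400 μg/mL. Activity expressed as HC50 (μg/mL).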

[3] = test system: Jurkat; assay: Immunomodulatory effect in human Jurkat cells assessed as cell proliferation stimulation index at 1 to 10 uM by [3H]thymidine incorporation assay
[4] = test system: Jurkat; assay: Cytotoxicity against human Jurkat cells at =>10 uM; format: functional, cell-based; outline: as §1
[5] = test system: Jurkat; assay: Immunomodulatory effect in human Jurkat cells assessed as cell proliferation stimulation index at 0.01 uM by [3H]thymidine incorporation assay
[6] = test system: Jurkat; assay: Inhibition of human Jurkat cell proliferation at 1 uM by [3H]thymidine incorporation assay
[7] = test system: Jurkat; assay: Immunomodulatory effect in human Jurkat cells by [3H]thymidine incorporation assay

| SMILES | Activity [1] | HC50 [2] | Activity [3] | Activity [4] | Activity [5] | Activity [6] | Activity [7] |
| --- | --- | --- | --- | --- | --- | --- | --- |
| CC(=O)N[C@H]1[C@H](O[C@H]2CC[C@]3(C)[C@H]4CC=C5[C@@H]6CC(C)(C)[C@@H](O)C[C@]6(C(=O)O)[C@H](O)C[C@@]5(C)[C@]4(C)CC[C@H]3C2(C)C)O[C@H](CO[C@@H]2O[C@H](C)[C@H](O)[C@H](O)[C@H]2O[C@@H]2OC[C@@H](O)[C@H](O)[C@H]2O)[C@@H](O)[C@@H]1O | Not toxic | > 400 µg/mL | Active | – | – | – | – |
| C=CC(C)(CC/C=C(\CO)C(=O)O[C@H]1C[C@]2(C(=O)O)[C@H](O)C[C@]3(C)C(=CC[C@@H]4[C@@]5(C)CC[C@H](O[C@@H]6O[C@H](CO[C@@H]7O[C@H](C)[C@H](O)[C@H](O)[C@H]7O[C@@H]7OC[C@@H](O)[C@H](O)[C@H]7O)[C@@H](O)[C@H](O)[C@H]6O[C@@H]6O[C@H](CO)[C@@H](O)[C@H](O)[C@H]6O)C(C)(C)[C@@H]5CC[C@]43C)[C@@H]2CC1(C)C)O[C@@H]1O[C@@H](C)[C@H](O)[C@@H](O)[C@@H]1O (stereo not given in full) | – | > 400 µg/mL | – | Toxic | – | – | – |
| CC(=O)N[C@H]1[C@H](O[C@H]2CC[C@]3(C)[C@H]4CC=C5[C@@H]6CC(C)(C)[C@@H](OC(=O)c7ccccc7O)C[C@]6(C(=O)O[C@@H]6O[C@H](CO)[C@@H](O)[C@H](O)[C@H]6O[C@@H]6O[C@@H](C)[C@H](O[C@@H]7O[C@@H](CO)[C@H](O)[C@H]7O)[C@@H](O[C@@H]7O[C@H](CO)[C@@H](O)[C@H](O)[C@H]7O)[C@H]6O)[C@H](O)C[C@@]5(C)[C@]4(C)CC[C@H]3C2(C)C)O[C@H](CO[C@@H]2O[C@H](C)[C@H](O)[C@H](O)[C@H]2O[C@@H]2OC[C@@H](O)[C@H](O)[C@H]2O)[C@@H](O)[C@@H]1O [ADIANTHIFOLIOSIDE A] | Toxic | 17.5 µg/mL | – | – | – | – | – |
| C[C@@H]1O[C@@H](O[C@H]2[C@H](OC(=O)[C@]34C[C@H](OC(=O)c5ccccc5O)C(C)(C)C[C@H]3C3=CC[C@@H]5[C@@]6(C)CC[C@H](O[C@@H]7O[C@H](CO[C@@H]8O[C@H](C)[C@H](O)[C@H](O)[C@H]8O[C@@H]8OC[C@@H](O)[C@H](O)[C@H]8O)[C@@H](O)[C@H](O)[C@H]7O[C@@H]7O[C@H](CO)[C@@H](O)[C@H](O)[C@H]7O)C(C)(C)[C@@H]6CC[C@@]5(C)[C@]3(C)C[C@H]4O)O[C@H](CO)[C@@H](O)[C@@H]2O)[C@H](O)[C@H](O[C@@H]2O[C@H](CO)[C@@H](O)[C@H](O)[C@H]2O)[C@H]1O[C@@H]1O[C@@H](CO)[C@H](O)[C@H]1O [ADIANTHIFOLIOSIDE B] | – | – | – | – | 1.21 | Active | Dose-dependent effect |
